How the values were obtained:
Mus musculus = species on record: Mus musculus; test: Effective dose for analgesic activity in mice; format: functional
Outline: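 Female ddN mice (18-22 g; 5-15 per dose) received compound in 0.5% aqueous tragacanth. Writhing was induced by intraperitoneal 0.03% phenylquinone, and writhes were counted over 15 min. ED50 was calculated by Litchfield–Wilcoxon.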

Rattus norvegicus [1] = test: Effective dose for antiinflammatory activity in carrageenan paw edema assay in rats after oral administration; format: functional
Outline: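 Male Wistar rats (120-150 g; 5-10 per dose) were dosed orally in 0.5% aqueous tragacanth. Edema was induced by subcutaneous injection of 1% aqueous carrageenan into the left hind paw.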

[2] = Lethal dose determined in rats when administered perorally; format: toxicity, organism-based; settings: rat, in vivo, po
Outline: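 Male Wistar rats (150-230 g), dosed orally with compound dissolved or suspended in 0.5% aqueous tragacanth. LD50 taken from mortality over 7 days and calculated by the Litchfield-Wilcoxon method.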

Rattus norvegicus [3] = species on record: Rattus norvegicus; test: Analgesic activity measured as silver nitrate induced arthritic pain in rats; format: functional
Outline: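 Pain in the arthritic rat paw was provoked with silver nitrate. Compounds were given in 0.5% aqueous tragacanth, and ED50 was calculated by the Litchfield–Wilcoxon method.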

Rattus norvegicus [4] = species on record: Rattus norvegicus; test: Antipyretic activity measured as yeast induced fever assay in rats; format: functional
Outline: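 Male Wistar rats (350-500 g); hyperthermia induced by subcutaneous injection of 15% yeast suspension. Test compounds dissolved or suspended in 0.5% aqueous tragacanth and administered. ED50 calculated by the Litchfield–Wilcoxon method.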

Rattus norvegicus [5] = test: compound was evaluated for the induction no of gastric ulcers in rats when administered perorally; format: functional, Stomach
Outline: (§1)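 Male Wistar rats were fasted 24 h and given compound once orally in 0.5% aqueous tragacanth. Stomachs were removed 6 h later and examined macroscopically. UD50 (dose causing ulcers in 50% of rats) was taken from each compound's regression line.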

Rattus norvegicus [6] = test: Compound was evaluated for the induction no of gastric ulcers in rats when administered perorally; format: functional, Stomach; outline: as §1
Rattus norvegicus [7] = test: Compound was evaluated for the induction of gastric ulcers in rats after oral administration; format: functional; settings: Stomach; outline: as §1

SMILES | ED50 (Mus musculus) [mg/kg] | ED50 (Rattus norvegicus [1]) [mg/kg] | also measured
O=C(O)Cc1ccc2c(c1)C=Cc1cc(Cl)ccc1O2 | > 100 | > 80 | –
O=C(O)Cc1ccc2c(c1)Oc1ccccc1C=C2 | > 100 | > 80 | –
O=C(O)Cc1ccc2c(c1)Oc1ccccc1CC2=O | ≥ 100 | 56.9 | –
O=C(O)Cc1ccc2c(c1)C(O)Cc1ccccc1O2 (stereo not given) | 44.6 | 24.3 | –
O=C(O)Cc1ccc2c(c1)C(=O)Cc1ccc(Cl)cc1O2 | > 100 | ≥ 80 | –
O=C(O)Cc1ccc2c(c1)Oc1ccccc1NC2=O | > 100 | > 80 | –
CC(C(=O)O)c1ccc2c(c1)C(=O)Nc1ccccc1O2 (stereo not given) | > 100 | > 80 | –
Cc1ccc2c(c1)CC(=O)c1cc(CC(=O)O)ccc1O2 | 13.8 | – | –
CC(C(=O)O)c1ccc2c(c1)C=Cc1ccccc1O2 (stereo not given) | > 100 | ≥ 80 | –
COc1ccc2c(c1)c(CC(=O)O)c(C)n2C(=O)c1ccc(Cl)cc1 [INDOMETHACIN] | 0.62 | – | LD50 [2]: 18.5 mg/kg; ED50 (Rattus norvegicus [3]): 4.3 mg/kg; ED50 (Rattus norvegicus [4]): 0.22 mg/kg; UD50 (Rattus norvegicus [5]): 8 mg/kg
Cc1ccc2c(c1)CC(O)c1cc(C(C)C(=O)O)ccc1O2 (stereo not given) | > 100 | > 80 | –
Cc1ccc2c(c1)C=Cc1cc(C(C)C(=O)O)ccc1S2 (stereo not given) | > 100 | > 80 | –
O=C(O)Cc1ccc2c(c1)C=Cc1ccccc1O2 | > 100 | 28.3 | –
O=C(O)Cc1ccc2c(c1)C=Cc1ccc(Cl)cc1O2 | 9.53 | 61.4 | –
Cc1ccc2c(c1)C=Cc1cc(C(C)C(=O)O)ccc1O2 (stereo not given) | > 100 | > 80 | –
CC(C(=O)O)c1ccc2c(c1)C(=O)Cc1ccccc1O2 (stereo not given) | 17.8 | – | –

SMILES | ED50 (Mus musculus) [mg/kg] | ED50 (Rattus norvegicus [1]) [mg/kg] | also measured
O=C(O)Cc1ccc2c(c1)Oc1ccccc1CC2O (stereo not given) | > 100 | > 80 | –
O=C(O)Cc1ccc2c(c1)C=Cc1cc(F)ccc1O2 | > 100 | > 80 | –
O=C(O)Cc1ccc2c(c1)C(=O)Cc1ccccc1O2 | 34.4 | 10.8 | –
CC(C(=O)O)c1ccc2c(c1)C(O)Cc1ccccc1O2 (stereo not given) | > 100 | > 80 | –
O=C(O)Cc1ccc2c(c1)C(=O)Cc1cc(Cl)ccc1O2 | ≥ 100 | ≥ 80 | –
Cc1ccc2c(c1)CC(=O)c1cc(C(C)C(=O)O)ccc1S2 (stereo not given) | 3.1 | – | LD50 [2]: > 100 mg/kg; UD50 (Rattus norvegicus [6]): 11.3 mg/kg
Cc1ccc2c(c1)CC(=O)c1cc(C(C)C(=O)O)ccc1O2 (stereo not given) [BERMOPROFEN] | 6.51 | – | LD50 [2]: 147 mg/kg; ED50 (Rattus norvegicus [7]): 13.8 mg/kg
Cc1ccc2c(c1)CC(O)c1cc(CC(=O)O)ccc1O2 (stereo not given) | > 100 | > 80 | –
O=C(O)Cc1ccc2c(c1)C(=O)Cc1cc(F)ccc1O2 | > 100 | ≥ 80 | –
Cc1ccc2c(c1)CC(O)c1cc(C(C)C(=O)O)ccc1S2 (stereo not given) | > 100 | > 80 | –
Cc1ccc2c(c1)C=Cc1cc(CC(=O)O)ccc1O2 | > 100 | > 80 | –
O=C(O)Cc1ccc2c(c1)C(O)Cc1cc(Cl)ccc1O2 (stereo not given) | > 100 | > 80 | –
O=C(O)Cc1ccc2c(c1)C(O)Cc1cc(F)ccc1O2 (stereo not given) | > 100 | > 80 | –
O=C(O)Cc1ccc2c(c1)C(O)Cc1ccc(Cl)cc1O2 (stereo not given) | > 100 | > 80 | –
O=C(O)Cc1ccc2c(c1)C(=O)Nc1ccccc1O2 | > 100 | > 80 | –
